ChEMBL document CHEMBL1949554, “Peptidomimetics containing a vinyl ketone warhead as falcipain-2 inhibitors” (Eur J Med Chem, 2011)
The source made the active and inactive calls. The rule behind the calls is not given here.

How the values were obtained:
Plasmodium falciparum [1] = assay: Inhibition of Plasmodium falciparum Falcipain 2 using Cbz-Phe-Arg-AMC as substrate at 100 uM after 15 mins by spectrofluorometer analysis
Outline: (§1)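 Single-concentration screen at 100 and 30 inhibitor concentration, with an equal amount of DMSO as negative control and E-64 as positive control. AMC release from Cbz-Phe-Arg-AMC was followed fluorimetrically (ex 365, em 460 nm) as continuous increase in fluorescence. Percent inhibition is relative to DMSO. At least two independent measurements, each in duplicate.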

Procathepsin L [2] = molecular target: T1, Procathepsin L (Homo sapiens, UniProt P07711); assay: Inhibition of human cathepsin L using Cbz-Phe-Arg-AMC as substrate by spectrofluorometer analysis
Target sequence in this assay (P07711 whole entry): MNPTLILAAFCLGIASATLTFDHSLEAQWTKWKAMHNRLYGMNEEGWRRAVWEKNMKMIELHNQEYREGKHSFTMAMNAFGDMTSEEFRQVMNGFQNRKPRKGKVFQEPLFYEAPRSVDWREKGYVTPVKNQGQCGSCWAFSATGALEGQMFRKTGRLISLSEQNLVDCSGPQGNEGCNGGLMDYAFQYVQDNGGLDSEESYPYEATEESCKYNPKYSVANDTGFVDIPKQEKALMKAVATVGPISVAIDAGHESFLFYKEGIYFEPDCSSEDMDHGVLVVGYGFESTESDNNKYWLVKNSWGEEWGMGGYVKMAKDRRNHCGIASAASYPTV

Cathepsin B = Cathepsin B (Homo sapiens, UniProt P07858); assay: Inhibition of human cathepsin-B using Cbz-Phe-Arg-AMC as substrate by spectrofluorometer analysis
Plasmodium falciparum [3] = assay: Inhibition of Plasmodium falciparum Falcipain 2 using Cbz-Phe-Arg-AMC as substrate at 30 uM after 15 mins by spectrofluorometer analysis; outline: as §1
[4] = Inhibition of Plasmodium falciparum Falcipain 2 using Cbz-Phe-Arg-AMC as substrate after 15 mins by spectrofluorometer analysis
Outline: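 Continuous progress-curve assay in 50 mM sodium acetate pH 5.5 with 10 mM DTT, Cbz-Phe-Arg-AMC as substrate, inhibitors from DMSO stocks. AMC release read (ex 365, em 460 nm) for 15 min at room temperature. kobs from the fit F = A(1−exp(−kobs·t)) + B. Hyperbolic kobs vs [I] gave kinac and KI; linear plots gave k2nd = kobs/[I]. At least two independent runs, each in duplicate.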

Procathepsin L [5] = molecular target: T1, Procathepsin L; settings: 5 to 50 uM
Target sequence in this assay (P07711 114-333 limits assumed): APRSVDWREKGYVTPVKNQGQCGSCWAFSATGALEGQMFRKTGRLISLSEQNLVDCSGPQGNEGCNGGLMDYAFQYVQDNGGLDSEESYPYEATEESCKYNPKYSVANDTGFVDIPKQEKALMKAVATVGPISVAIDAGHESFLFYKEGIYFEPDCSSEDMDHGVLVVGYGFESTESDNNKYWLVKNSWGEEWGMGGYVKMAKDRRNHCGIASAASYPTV

Plasmodium falciparum [6] = assay: Antiplasmodial activity against Plasmodium falciparum FCBR; assay type: functional, organism-based; settings: FCBR/Columbia

Compound | Ki (Procathepsin L [2]; read-out: Ki) | Ki (Cathepsin B) | further results
CC(=O)/C=C/CNC(=O)CN1C(=O)[C@@H](CN2CCCCC2)N=C(c2ccccc2)c2ccccc21 | > 100 µM | > 100 µM | inhibition (Plasmodium falciparum [1]): 80%; inhibition (Plasmodium falciparum [3]): inactive
CC(=O)/C=C/CNC(=O)CN1C(=O)[C@@H](CNCC(C)C)N=C(c2ccccc2)c2ccccc21 | > 140 µM | > 100 µM | Ki [4]: > 100 µM
CC(=O)/C=C/CNC(=O)CN1C(=O)[C@@H](COC(=O)Nc2ccc(Cl)cc2C(F)(F)F)N=C(c2ccccc2)c2ccccc21 |  |  | Ki (Procathepsin L [2]; read-out: Ki(app)): 8.6 µM; inhibition (Procathepsin L [5]): tde
CC(=O)/C=C/CNC(=O)CN1C(=O)[C@@H](COC(=O)Nc2ccc(Cl)cc2C(F)(F)F)N=C(C)c2ccccc21 | 82 µM |  | IC50 (Plasmodium falciparum [6]): > 100 µM
CC(=O)/C=C/CNC(=O)CN1C(=O)[C@@H](CN2CCOCC2)N=C(c2ccccc2)c2ccccc21 |  | > 100 µM | 
